Compound activity from PubChem BioAssay.
Beta apoptosis – blocks beta cell apoptosis; protection from apoptosis, % (concentration not given with the values); AID 435005; actives 0.8% (n = 300,000); INS-1E cytokine-induced death, ATP luminescence, 48 h; percent of positive-control rescue, neutral wells zero;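 active = Every replicate reaches about 75%, or at least half do and their mean reaches it too, limit read from the data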;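 note: higher means more ATP so stronger rescue from cytokine killing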
ANO1 block – inhibitors of mouse TMEM16A calcium-activated chloride channel | Q8BHY3 | HEK293 TMEM16A/YFP iodide influx fluorescence, ionomycin | normalized B-score (activity score, 25-100; higher = stronger inhibition) at 10 µM | actives 1.2% (n = 310,000);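 active = ratio plate-corrected score three or more library SD toward inhibition, starting fluorescence score within five deviations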;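 note: score derived from kinetic fluorescence span divided by baseline fluorescence per well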
ANO1 activ – activators or potentiators of mouse TMEM16A chloride channel; Q8BHY3; HEK293 TMEM16A/YFP-H148Q/I152L, iodide quench fluorescence; stronger effect = lower value; B-score at 10 µM; actives 0.3% (n = 340,000); AID 623877;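 active = fluorescence-ratio B-score plate-corrected deviation score at least 3 library SD below zero, with starting fluorescence score within 5 deviations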;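 note: channel opened by trigger with iodide after compound preincubation; score built on the fluorescence ratio of max minus min over baseline; more negative score means more quench and so TMEM16A activation or potentiation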
CSC inhib – blocks cancer stem cells. AID 2717. inhibition, % at 7.5 µM. actives 1.1% (n = 300,000). cancer stem cell-like cells viability, luminescence; in the data active = inhibition above about 75%; tested in HMLE shEcad cells
MC4R antag cAMP – blocks human MC4R cAMP signaling; P32245; MC4R-expressing cells, MTII-stimulated cAMP, LANCE TR-FRET; inhibition, % at 6.5 µM; actives 0.48% (n = 360,000); AID 540295;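 active = inhibition above its plate's cutoff, the mean of tested wells on that plate plus 3 SD, cut at about 29% in these data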
Target sequence (P32245 whole entry, looked up): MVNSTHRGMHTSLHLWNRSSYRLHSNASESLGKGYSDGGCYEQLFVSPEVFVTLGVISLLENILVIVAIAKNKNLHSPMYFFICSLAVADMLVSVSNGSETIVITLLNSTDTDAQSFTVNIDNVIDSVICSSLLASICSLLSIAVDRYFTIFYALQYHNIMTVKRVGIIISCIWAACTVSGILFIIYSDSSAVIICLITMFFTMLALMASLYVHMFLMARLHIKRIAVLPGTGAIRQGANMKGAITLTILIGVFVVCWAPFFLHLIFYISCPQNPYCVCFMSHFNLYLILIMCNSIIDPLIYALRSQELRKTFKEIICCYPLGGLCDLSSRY
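Test system: U2OS cells stably expressing human melanocortin 4 receptor (MC4R); also added: Melanotan II challenge; compound: 6.5 µM single dose; timing: 30-min compound preincubation, 1-h Melanotan II challenge, 1-h detection, room temperature; signal: Eu-cAMP/anti-cAMP TR-FRET, emission 671 nm; repeats: one well per compound, no replicates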
MC4R ag barr – human MC4R agonism via beta-arrestin. P32245. U2OS MC4R beta-arrestin complementation, luminescence; percent of melanotan II response, DMSO zero. activation, % at 8.9 µM. actives 0.98% (n = 360,000);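 active = activation above a per-plate cutoff, the mean activation of sample wells on that plate plus 3 SD, cut at about 8% in these data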
U2OS cAMP counter – counter-screen for MC4R antagonists: nonselective cAMP signaling inhibitors. parental U2OS, forskolin cAMP, LANCE TR-FRET. shares compounds with MC4R antag cAMP. actives 26% (n = 1,600). inhibition, % at 6.5 µM;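 active = mean inhibition over triplicates above the low-control well mean plus 3 SD, set per campaign, cut at about 13% in these data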;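 note: signal is single emission at 671 nm which falls as cellular cAMP rises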
MC4R cAMP antag – human MC4R cAMP antagonism confirmation. shares compounds with MC4R antag cAMP. MC4R-expressing cells, MTII-stimulated cAMP, TR-FRET. inhibition, % at 6.5 µM. actives 27% (n = 1,600); in the data active = inhibition above about 29%
Large screens that a line does not name were inactive (follow-up assays come after a bar, where shown). Rows were chosen to be rich in hits. Some 3.8% of all compounds tested hit in one or more screens of this group.

CCOc1ccc(C(=O)CCC(=O)NCC(=O)OCc2ccccc2)cc1OCC	MC4R antag cAMP 31.8 | U2OS cAMP counter inactive | MC4R cAMP antag inactive
CCCNS(=O)(=O)c1ccc(OC)c(Cl)c1Cl	none (no result: CSC inhib)
CCn1c(=O)cc(C(=O)OC)sc1=Nc1ccc(F)c(F)c1	none
CCCCN1CC(O)=C(c2nc(-c3ccc(Br)cc3)cs2)C1=N	none
C[C@H]1CN([C@@H](C)CO)C(=O)CCCn2nncc2CO[C@@H]1CN(C)Cc1ccc(C(F)(F)F)cc1	none (no result: Beta apoptosis, ANO1 block, ANO1 activ, CSC inhib)
COc1ccc(C(C)=O)cc1Cn1c(=O)cc(C)[nH]c1=O	MC4R antag cAMP 30 (no result: CSC inhib) | U2OS cAMP counter inactive | MC4R cAMP antag inactive
C#CC(=O)N(c1ccc(OC)cc1OC)C(C(=O)NC1CCCC1)c1cccs1 (stereo unspecified)	MC4R antag cAMP 43, MC4R ag barr 9.0 | U2OS cAMP counter inactive | MC4R cAMP antag 42
O=C(NCC(c1cccs1)N1CCOCC1)c1cnc(Cl)c(Cl)c1 (stereo unspecified)	MC4R antag cAMP 30 (no result: ANO1 block) | U2OS cAMP counter 17 | MC4R cAMP antag 38
COC(=O)c1ccc(NC(=O)c2ccc(NS(=O)(=O)c3cccc4cccnc34)cc2)cc1	MC4R antag cAMP 30 (no result: Beta apoptosis) | U2OS cAMP counter inactive | MC4R cAMP antag inactive
CCOc1cccc(/C=N/N2CCN(c3ccc(Cl)cc3)CC2)c1O	MC4R antag cAMP 32 | U2OS cAMP counter inactive | MC4R cAMP antag inactive
CSc1sc(C)cc1C1C(C#N)=C(N)N(c2cccnc2)C2=C1C(=O)CC(C)(C)C2 (stereo unspecified)	MC4R antag cAMP 29.4 | U2OS cAMP counter inactive | MC4R cAMP antag inactive
O=S(=O)(Nc1nc2ccccc2nc1Cl)c1ccc(F)cc1	none
COc1ccc(O)c(/C=N/NC(=O)c2ccc(N3CCCC3=O)cc2)c1	none
Cn1c(C2CCCCC2)nc2c1c(=O)[nH]c(=O)n2Cc1ccccc1	MC4R antag cAMP 34 | U2OS cAMP counter inactive | MC4R cAMP antag inactive
COCCNC(=O)C1CCCN(Cc2ccc(-c3ccccc3)cc2)CC1 (stereo unspecified)	none (no result: Beta apoptosis, ANO1 block, ANO1 activ, CSC inhib)
Cc1ccc(NC(=O)COC(=O)c2cccc3c2C(=O)c2ccccc2C3=O)c(C)c1	none
CCCOC(=O)C1=C(C)NC2=C(C(=O)C(C(=O)OC)C(C)C2)C1c1ccc(N(CC)CC)cc1 (stereo unspecified)	none
CC(OC(=O)CC1Sc2ccccc2NC1=O)C(=O)N(C)Cc1ccccc1 (stereo unspecified)	none (no result: Beta apoptosis, ANO1 block, CSC inhib)
C#Cc1ccc(NC(=O)C2(C)CCN2C(=O)c2cc(C)n(C)n2)cc1 (stereo unspecified)	none (no result: Beta apoptosis, ANO1 block, ANO1 activ, CSC inhib)
CCC(CC)C(=O)N(C)c1c(C)nc2c(OCCOc3ccc(F)cc3)cccn12	MC4R antag cAMP 30.5 (no result: Beta apoptosis, ANO1 block, ANO1 activ, CSC inhib) | U2OS cAMP counter inactive | MC4R cAMP antag inactive
COc1cc(C(=O)N/C(=C\c2cn(C)c3ccccc23)C(=O)NCCCN2CCOCC2)cc(OC)c1OC	none
C#CCOCCOCCOCCNc1nc(N2CCN(C(=O)CCCCCCCCCCNC(=O)Cn3cc(C[C@@H](C)O)nn3)CC2)nc(N2CCN(C(=O)CCCCCCCCCCNC(=O)Cn3cc(C[C@@H](C)O)nn3)CC2)n1	none
CCN(C(=O)CSc1n[nH]c(-c2cccs2)n1)C1CCS(=O)(=O)C1 (stereo unspecified)	MC4R antag cAMP 29.9 | U2OS cAMP counter inactive | MC4R cAMP antag inactive
CC(=O)Nc1ccc(-c2csc(NC(=O)C3CC(=O)N(c4ccc5c(c4)OCCO5)C3)n2)cc1 (stereo unspecified)	MC4R antag cAMP 34.6 | U2OS cAMP counter inactive | MC4R cAMP antag inactive
Cc1[nH]c(=O)[nH]c(=O)c1S(=O)(=O)Nc1cccc([N+](=O)[O-])c1C	MC4R antag cAMP 30 | U2OS cAMP counter inactive | MC4R cAMP antag inactive
Cc1cc(C(=O)Nc2ccc(N3CCOCC3)c3nonc23)ccc1[N+](=O)[O-]	none (no result: CSC inhib)
Cc1ccc(-c2nnn(CC(=O)N(c3ccc(F)cc3)C(C(=O)NC3CCCC3)c3ccncc3)n2)o1 (stereo unspecified)	none
Cc1ccnc(NC(=O)CCC(=O)N(CC(=O)NCCc2ccccc2)c2ccccc2F)c1	none
CC(C)Oc1ccc(S(=O)(=O)N2CCOCC2)cc1NC(=O)CSC(=S)N1CCCC1	none (no result: Beta apoptosis, ANO1 block, ANO1 activ, CSC inhib)
CC(=O)c1sccc1NC(=O)c1ccccc1C(=O)O	MC4R antag cAMP 72 | U2OS cAMP counter 29 | MC4R cAMP antag 61
Cc1cc(C)cc(CC(=O)N2CCC2(C)C(=O)NS(=O)(=O)c2cccc(OC(F)F)c2)c1 (stereo unspecified)	none (no result: Beta apoptosis, ANO1 block, ANO1 activ, CSC inhib)
CN(c1ccccc1)S(=O)(=O)c1ccc(C(=O)NNC(=O)c2ccccc2)cc1	none (no result: Beta apoptosis, ANO1 block, CSC inhib)
CC(=O)c1nnn(-c2nc(N)nc(N(c3ccccc3)c3ccccc3)n2)c1C	none
S=c1[nH]c2ccccc2n2c(=S)[nH]nc12	MC4R antag cAMP 31.1 | U2OS cAMP counter 46.0 | MC4R cAMP antag 73.6
Cc1ccc2nc(-c3ccc(NC(=S)NC(=O)C(C)C)cc3)sc2c1	MC4R antag cAMP 46.7 | U2OS cAMP counter inactive | MC4R cAMP antag inactive
COc1cc2c(cc1NC(=O)COC(=O)CNS(=O)(=O)c1ccc(C)cc1)oc1ccccc12	MC4R antag cAMP 30.4 | U2OS cAMP counter inactive | MC4R cAMP antag 40.8
COc1ccc2oc(C(=O)OCC(=O)NCc3ccc(OC)c(OC)c3)c(C)c2c1	none (no result: Beta apoptosis, ANO1 block, CSC inhib)
CCS(=O)(=O)N1Cc2ccccc2CC1C(=O)N(C)Cc1ccc(OC)c(F)c1 (stereo unspecified)	MC4R antag cAMP 34 | U2OS cAMP counter inactive | MC4R cAMP antag inactive
CN(CC(=O)Nc1ccccc1C(F)(F)F)C(=O)c1ccccc1Sc1ccccc1C#N	none (no result: ANO1 block)
Cc1ccc(S(=O)(=O)N(C)C)cc1NC(=O)Cn1c(CN2CCOCC2)nc2ccccc2c1=O	MC4R antag cAMP 36 | U2OS cAMP counter inactive | MC4R cAMP antag inactive
Cc1cc(C)nc(NS(=O)(=O)c2ccc(NC(=O)CSc3nc(-c4ccccc4)c(C#N)c(=O)[nH]3)cc2)n1	MC4R antag cAMP 36 (no result: Beta apoptosis) | U2OS cAMP counter 17 | MC4R cAMP antag inactive
Cc1cccc(C)c1NC(=O)CSc1nc(COc2ccccc2)nc2ccccc12	none (no result: Beta apoptosis, CSC inhib)
CC(=O)NCC(c1cccs1)S(=O)(=O)c1ccc(F)cc1 (stereo unspecified)	MC4R antag cAMP 33 | U2OS cAMP counter inactive | MC4R cAMP antag inactive
O=C(COC(=O)c1ccccc1Br)NCc1ccccc1	none
C#CCOCCOCCOCCNc1nc(N2CCN(C(=O)CCCCCCCCCCNC(=O)[C@H](CO)n3cc(CCCSC)nn3)CC2)nc(N2CCN(C(=O)CCCCCCCCCCNC(=O)[C@H](CO)n3cc(CCCSC)nn3)CC2)n1	none
Cc1nnc(SCC(=O)c2c(N)n(C3CC3)c(=O)[nH]c2=O)n1-c1ccccc1	none (no result: ANO1 block)
COc1ccc(NC(=O)c2cccc(-n3c(C)ccc3C)c2)c(OC)c1	MC4R antag cAMP 28.9 | U2OS cAMP counter inactive | MC4R cAMP antag inactive
CC(=O)c1ccc(NC(=O)COC(=O)CCN2C(=O)c3cccc([N+](=O)[O-])c3C2=O)cc1	none
